# Experimental data taken from paper PMC2842983 (Journal of medicinal chemistry, 2010).
# Entries after “also recorded” stand apart in the source; their conditions may differ.
# Experiments:
# [1] = target: T1, FGFR1 kinase (Homo sapiens, UniProt P11362); assay: ALPHAScreen assay, inhibition of FGFR1 kinase; assay type: biochemical; conditions: na = not active in the assay
# [2] = target: T2, EGFR (Homo sapiens, UniProt P00533); conditions: cited from earlier work
# [3] = test system: PDGFR; conditions: cited from earlier work
# [4] = test system: insulin receptor (InsR); conditions: cited from earlier work
# [5] = target: T1, FGFR1 kinase; conditions: cited from earlier work; for IC50: read-out: IC50 for FGFR1 kinase activity
# [6] = target: T2, EGFR; assay: ALPHAScreen kinase assay, EGFR; assay type: biochemical
# In short: (§1)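 Recombinant kinase was sourced commercially. In the AlphaScreen format, kinase, biotinylated peptide, ATP and test compound were combined across 10 wells, typically spanning 0.01 µM to 250 µM compound. Phosphorylation ran for 30 minutes and was stopped with EDTA. Phosphopeptide was detected with anti-phosphotyrosine acceptor beads and streptavidin donor beads, and IC50 was derived from the concentration series.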
# [7] = target: InsR (Homo sapiens, UniProt P06213); assay: ALPHAScreen kinase assay, InsR; assay type: biochemical; conditions: kinase from Millipore, na = not active
# Chain of InsR (P06213 28-1382, species assumed): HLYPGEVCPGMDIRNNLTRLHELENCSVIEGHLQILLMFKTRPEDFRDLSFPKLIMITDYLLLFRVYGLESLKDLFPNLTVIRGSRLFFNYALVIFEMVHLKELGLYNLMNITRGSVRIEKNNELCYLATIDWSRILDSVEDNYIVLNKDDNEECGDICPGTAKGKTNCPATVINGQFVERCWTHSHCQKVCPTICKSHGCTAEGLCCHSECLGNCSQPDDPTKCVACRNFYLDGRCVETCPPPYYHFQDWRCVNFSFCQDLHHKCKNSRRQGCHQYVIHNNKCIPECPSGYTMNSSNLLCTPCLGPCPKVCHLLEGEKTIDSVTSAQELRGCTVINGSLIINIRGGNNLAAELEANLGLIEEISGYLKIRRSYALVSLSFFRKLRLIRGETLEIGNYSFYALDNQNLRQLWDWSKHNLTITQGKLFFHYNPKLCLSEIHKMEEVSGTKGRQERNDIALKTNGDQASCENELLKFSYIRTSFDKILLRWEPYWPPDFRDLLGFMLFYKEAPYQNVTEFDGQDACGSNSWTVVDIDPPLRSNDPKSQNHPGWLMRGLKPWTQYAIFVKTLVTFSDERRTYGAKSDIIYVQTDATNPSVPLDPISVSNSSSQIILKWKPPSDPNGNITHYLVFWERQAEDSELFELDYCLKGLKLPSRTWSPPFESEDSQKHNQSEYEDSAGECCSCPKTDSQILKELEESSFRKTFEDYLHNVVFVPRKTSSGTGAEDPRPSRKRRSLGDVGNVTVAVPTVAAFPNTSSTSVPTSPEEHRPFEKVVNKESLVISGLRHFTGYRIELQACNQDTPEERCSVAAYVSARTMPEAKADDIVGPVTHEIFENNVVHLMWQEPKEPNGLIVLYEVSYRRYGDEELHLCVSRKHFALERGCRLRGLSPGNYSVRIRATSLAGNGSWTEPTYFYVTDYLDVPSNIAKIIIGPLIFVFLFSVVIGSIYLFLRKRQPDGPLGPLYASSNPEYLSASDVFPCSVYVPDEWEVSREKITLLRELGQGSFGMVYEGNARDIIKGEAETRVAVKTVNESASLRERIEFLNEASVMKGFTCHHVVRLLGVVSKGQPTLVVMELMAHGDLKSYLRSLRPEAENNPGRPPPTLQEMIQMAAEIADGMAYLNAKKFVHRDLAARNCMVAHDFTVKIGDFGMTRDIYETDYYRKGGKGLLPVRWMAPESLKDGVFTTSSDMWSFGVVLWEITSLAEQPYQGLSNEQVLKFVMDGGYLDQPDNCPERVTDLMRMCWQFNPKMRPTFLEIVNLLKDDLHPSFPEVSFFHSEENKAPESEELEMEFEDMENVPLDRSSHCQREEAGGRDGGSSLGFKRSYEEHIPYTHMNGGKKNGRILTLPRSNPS
# In short: as §1
# [8] = test system: Src, InsR, EGFR, PDGFR, and several other kinases; conditions: cited from earlier work
# T1 sequence (P11362 478-767 limits assumed): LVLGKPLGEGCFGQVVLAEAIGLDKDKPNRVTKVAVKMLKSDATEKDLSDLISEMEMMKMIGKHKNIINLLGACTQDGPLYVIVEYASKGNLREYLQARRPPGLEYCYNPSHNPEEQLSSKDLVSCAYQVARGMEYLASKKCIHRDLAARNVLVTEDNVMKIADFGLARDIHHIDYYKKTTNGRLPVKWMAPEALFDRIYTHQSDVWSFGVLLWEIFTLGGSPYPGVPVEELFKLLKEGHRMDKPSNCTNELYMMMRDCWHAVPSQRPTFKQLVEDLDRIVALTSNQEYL
# T2 sequence (P00533 25-1210, species assumed): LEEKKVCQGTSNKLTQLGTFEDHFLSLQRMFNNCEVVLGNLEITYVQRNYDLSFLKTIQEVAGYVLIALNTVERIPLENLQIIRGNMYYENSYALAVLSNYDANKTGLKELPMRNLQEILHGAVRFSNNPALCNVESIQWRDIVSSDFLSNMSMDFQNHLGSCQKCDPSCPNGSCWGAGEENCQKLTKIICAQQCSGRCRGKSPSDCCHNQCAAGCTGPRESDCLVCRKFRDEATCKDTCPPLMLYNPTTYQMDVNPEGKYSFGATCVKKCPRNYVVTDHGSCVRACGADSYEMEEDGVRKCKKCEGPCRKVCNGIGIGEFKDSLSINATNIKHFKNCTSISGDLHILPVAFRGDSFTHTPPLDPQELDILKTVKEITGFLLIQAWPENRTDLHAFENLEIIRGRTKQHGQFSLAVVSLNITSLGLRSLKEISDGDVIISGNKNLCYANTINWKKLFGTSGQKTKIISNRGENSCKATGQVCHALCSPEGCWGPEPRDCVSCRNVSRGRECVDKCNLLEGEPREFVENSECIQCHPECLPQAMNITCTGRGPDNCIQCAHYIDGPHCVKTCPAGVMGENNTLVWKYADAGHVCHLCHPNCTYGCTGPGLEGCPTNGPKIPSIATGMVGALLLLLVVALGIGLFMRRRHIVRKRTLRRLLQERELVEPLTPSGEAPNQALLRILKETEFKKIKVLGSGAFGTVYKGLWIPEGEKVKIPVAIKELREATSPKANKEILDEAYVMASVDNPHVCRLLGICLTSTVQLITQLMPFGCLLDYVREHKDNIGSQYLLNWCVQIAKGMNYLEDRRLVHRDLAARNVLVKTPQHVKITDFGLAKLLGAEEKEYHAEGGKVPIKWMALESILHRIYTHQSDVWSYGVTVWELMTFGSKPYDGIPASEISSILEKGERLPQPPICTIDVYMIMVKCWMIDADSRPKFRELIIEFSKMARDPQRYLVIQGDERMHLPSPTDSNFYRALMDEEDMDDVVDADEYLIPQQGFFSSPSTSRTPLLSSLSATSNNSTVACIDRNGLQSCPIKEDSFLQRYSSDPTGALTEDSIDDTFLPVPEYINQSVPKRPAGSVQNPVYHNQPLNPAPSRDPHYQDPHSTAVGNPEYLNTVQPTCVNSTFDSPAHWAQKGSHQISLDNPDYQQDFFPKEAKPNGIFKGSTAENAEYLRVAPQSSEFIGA
compound,measurement,setting,value
COc1cc(-c2nc(=O)c3c([nH]2)sc2cc(C(F)(F)F)ccc23)ccc1OCC(=O)O [compound 39],IC50 for inhibition of FGFR1 kinase,[1],eliminated activity
COCc1cc(/C=C2\NC(=S)NC2=O)ccc1OCCCOc1cc(C)cc(C)c1 [compound 30],IC50 for inhibition of FGFR1 kinase,[1],weak activity
"Cc1c[nH]c(/C=C2\C(=O)Nc3ccccc32)c1CCC(=O)O [compound 2, SU5402]",inhibition of EGFR kinase activity,[2],does not inhibit
same,inhibition of PDGFR kinase activity,[3],weak inhibitor
same,inhibition of InsR kinase activity,[4],does not inhibit
same,IC50,[5],10 to 20 µM
COc1cc(-c2nc(=O)c3c([nH]2)sc2ccc(C)cc23)ccc1OCC(=O)O [compound 40],IC50,[6],2000 nM
same,IC50 InsR,[7],does not inhibit; also recorded: no inhibition
"CCN(CC)CCCCNc1ncc2cc(-c3cc(OC)cc(OC)c3)c(NC(=O)NC(C)(C)C)nc2n1 [compound 3, PD173074]",IC50 for other kinases relative to FGFR1,[8],≥ 1000 fold
same,potency of FGFR1 inhibition,[5],nanomolar potency
"O=CN1CCN(c2ccc(/C=C3\C(=O)Nc4ccccc43)cc2)CC1 [compound 1, SU4984]",inhibition of EGFR kinase activity,[2],does not inhibit
same,inhibition of PDGFR kinase activity,[3],inhibits
same,inhibition of InsR kinase activity,[4],inhibits
same,IC50,[5],10 to 20 µM
COc1cccc(-c2nc(=O)c3c4c(sc3[nH]2)CC(C)CC4)c1 (centres unmarked) [compound 36],IC50 for inhibition of FGFR1 kinase,[1],do not inhibit
COc1ccc(-c2nc(=O)c3c4c(sc3[nH]2)CC(C)CC4)cc1OC (centres unmarked) [compound 35],IC50 for inhibition of FGFR1 kinase,[1],do not inhibit
CCOc1cc(/C=C2\NC(=S)NC2=O)ccc1OCCCOc1cc(C)cc(C)c1 [compound 29],IC50 for inhibition of FGFR1 kinase,[1],weak activity
